System: MS2 coat protein
Assay: apparent Kd, MS2 coat protein; higher = weaker binding; RNA-MaP array; FMN 200 µM where present
How it was run: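 In 100 mM Tris-HCl pH 7.5, 80 mM KCl, 4 mM MgCl2, BSA, DTT, yeast tRNA and Tween-20, SNAP-549-labelled MS2 coat protein was titrated from 0.7 or 1.5 nM, doubling to 3 µM, over designs transcribed by stalled E. coli RNA polymerase on Illumina sequencing-chip clusters. This was done first without ligand, then with ligand held constant. After green signal was normalised to red-channel RNA signal and control-cluster median Fmax, the apparent Kd was taken as the median of filtered per-cluster binding-curve fits.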

[1] = designed as: OFF switch for flavin mononucleotide, no ligand
[2] = ligand present: flavin mononucleotide, designed as: OFF switch for flavin mononucleotide
[3] = designed as: ON switch for flavin mononucleotide, no ligand
[4] = ligand present: flavin mononucleotide, designed as: ON switch for flavin mononucleotide

Sequence	apparent Kd [1]	apparent Kd [2]	apparent Kd [3]	apparent Kd [4]
AAAACAGUGUAGGAUAUGGCUGGGCUGAAAAUGCUAGAAGGACACACAUGAGGAUCACCCAUGUGACUUCGUGC	13.8 nM	15.5 nM	–	–
AAGAAGUGAGGAUAUCCUGCUCGUCACUUGCGUGAUGAGUAGGAGAAGGCACAUGAGGAUCACCCAUGUAAAGA	37.4 nM	41.6 nM	–	–
AACCUAUUACAGAAGGCCAGCUACAUGAGGAUCACCCAUGUCGAGUCAUGGAGGAUAUGUAGUAAUUUGCACGCGGGCGAGCAC	–	–	59.7 nM	7.05 nM
GCGAUUGCGUAGAAGGUACUAUAUAAUACACUGUAAGGAUAUACAUACAUGAGGAUCACCCAUGUAAAUGGAAUUUGCAAUCGC	–	–	6.93 nM	6.41 nM
AAUAACAGAGGAUAUACUAUUUUAUGUGUUUAUUGUUUUAAACAUGAGGAUCACCCAUGUAGAAGGCUGAGUAA	42.2 nM	59.8 nM	–	–
GCUUGGCGAGGAUAUACAUGAGGAUCACCCAUGUGAGAGAAUAAAGUGAGGAAGAAAAGUAGAAGGCGCUGAGG	54 nM	271 nM	–	–
AAAAAAAAAAGGCAGGAUAUCCAAAAAAAAACAUGAGGAUCACCCAUGUAAAAAAAAAAAAAGUGGGAGAAGGGCCAAAAAAAAAA	–	–	45.3 nM	15.6 nM
UCUUUCCGGAAUAUAAGUUGACUUCAGGAUAUCACAUGAGGAUCACCCAUGUGAUGCUUUAUUGCUGAGAAGGGAAGUCAUACC	11.7 nM	38.6 nM	–	–
AAGGUACGAGGAUAUACAUAGAUACAGACACAUGUUCAAGUACAUGAGGAUCACCCAUGUAGAAGGCGUAUAUA	38.7 nM	160 nM	–	–
UAUAUGUCAGGAUAUUAAUUAAAAUGGAAUUUAGUUUUAAUUAAGAAGGGACAUGAGGAUCACCCAUGUUCCUC	20.9 nM	128 nM	–	–
GGUCUGAUAUGAGGAUAUGCUCAGGAAUACUGAGCAGAAGGCAUGUGAAAACAUGAGGAUCACCCAUGUAUGAUCUACAGACCA	–	–	47 nM	21.8 nM
CUAUAUAUAUGAGGAUAUGUAUAUCCAACAUGAGGAUCACCCAUGUUGAGGAUCACCCAUGUAAAGCAGAAGGCAUAUAUAUAG	–	–	22.7 nM	13.4 nM
GGAGCCGGCACUGAGGAUAUUCAUAUUAAAACAUGAGGAUCACCCAUGUAGGCCAGAAGGCCUUGGGAGAAGGCAGGUCGACUCG	–	–	406 nM	28.9 nM
GAAGUAUCCAAUAACAUGAGGAUCACCCAUGUCAAAAGACGGGAGGAUAUUGAUCUGAAGAAGAUCAAGAAGGCCUGGUGCUAA	–	–	19.2 nM	11.1 nM
UGUAUGGACAGAGGAUAUGCCGAUAGGAUCUAUUAUCGAAGAAUCCUCACAUGAGGAUCACCCAUGUAGAAGGCUGUCCAUACU	9.32 nM	35.8 nM	–	–
AAUAACAGAGGAUAUACUGUUUUAUGUAUUUAUUAUUUUGAACAUGAGGAUCACCCAUGUAGAAGGCUGAUUAA	33.3 nM	28.4 nM	–	–
CUGGUGUGAGGAUAUCAGGGCACGCCCAAGGGCGUACCAAAUGAGAAGGCACAUGAGGAUCACCCAUGUGGGAC	36.5 nM	160 nM	–	–
GUAGCAUACCGAGGAUAUUCAUACCGAAAACGGACAUGAGGAUCACCCAUGUGGCGAAAGCCUUGGGAGAAGGCGGAAUGCUAC	–	–	592 nM	26.2 nM
UUACAGCACGGGUAGGAUAUGUAGGGUGGUACAUGAGGAUCACCCAUGUAUCCACCCUUCUAACGGCAGAAGGGCCUGUCGCUGC	–	–	31.8 nM	20.9 nM

Sequence	apparent Kd [1]	apparent Kd [2]	apparent Kd [3]	apparent Kd [4]
GGAUAGGACAGAGGAUAUACGUGCUAGAGAGACUAGCAAAAUUUCCUCACAUGAGGAUCACCCAUGUAGAAGGCUGUCCUAUCG	16.3 nM	432 nM	–	–
ACCGGAGCAGGAUAUACAUGAGGAUCACCCAUGUGAGCCACACAGCUACUAUAUGCAAGUAGAAGGGCUCGGGU	74.2 nM	120 nM	–	–
UAGGAGCAAGGAUAUACGAGGAUAUGGUAGUUUGUAGAGUGACAUGAGGAUCACCCAUGUAGAAGGUGCGUGUG	123 nM	99.7 nM	–	–
AAGUCGUGAGGAUAUACAUGGAUAUACAUUUAUGUGGACCUACAUGAGGAUCACCCAUGUAGAAGGCACGAAUA	85.2 nM	69.4 nM	–	–
CGUGUUAUCGAAGGAUAUGGAUACAUGAGGAUCACCCAUGUAUAUUUUGUGAUCAAGUUUAAGAUCCAGAAGGUCGUAUACACG	54.9 nM	119 nM	–	–
UAUAACCAAGGAUAUACAUGAGGAUCACCCAUGUAAUAUAGUAUAAUAUAUGUAAAAUGUAGAAGGUGGGAUGU	32 nM	34 nM	–	–
UUUUUAUUUGCAGGAUAUUGUAUUUUAUUACUUCAAGAAGGGCAUUACAUGAGGAUCACCCAUGUCUUCCUAUGGUUAACUAGU	12.3 nM	12 nM	–	–
ACAAGAUCAGGAUAUACAUGAGGAUCACCCAUGUAUAUCAAAAAGGGACUUUCUUAAUGUAGAAGGGAUCUUGU	13.3 nM	12.8 nM	–	–
GGAUGUCAAAGACAUCCAAUUCGAACAUGAGGAUCACCCAUGUAGGAUAUGCUACUCAAAGAGUAGCAGAAGGACAUGUGCCUU	30.6 nM	213 nM	–	–
CUAUAUAAUACCUCAUGUACAUGAGGAUCACCCAUGUUAACUAAGGAUAUAUAUAUAUUAAUAAUGUAGAAGGUAGUACUAUUU	16 nM	11.8 nM	–	–
UGGUGGUAGCAGGAUAUGCUUGUUGUGUAGUUUGCAGAAGGGCUAACAUGAGGAUCACCCAUGUAAGAGGUGUU	331 nM	162 nM	–	–
GAUAGGACAGAGAAGGACGUAGCUAGAGAUACUAGCAUAAGAACCUUUACAUGAGGAUCACCCAUGUAGGAUAUCUGUCCUAUC	5.88 nM	6.89 nM	–	–
GCCCGGGCAGGAUAUGCAGGCCCGGGAAACCGGGCCAUGGGACAUGAGGAUCACCCAUGUAGAAGGGCCCGGGC	17.1 nM	17.3 nM	–	–
AUUUUAUAAUAGAAGGAAGACUUCAUGAGGAUCACCCAUGUGUUGGUACUUAGGAUAUGUAAUAACAUGAGGAUCACCCAUGUC	–	–	25.6 nM	26.1 nM
CGAGCUGCUGUGAGGAUAUGCCUGUGGGUGCGUGGGUAGAAGGCACAUGAGGAUCACCCAUGUCCUGCAGCUCG	856 nM	412 nM	–	–
AUCAUGUCAGGAUAUCGUGCAGCUACCGAAAGGUAGCUGCACGAGAAGGGACAUGAGGAUCACCCAUGUAUGAA	221 nM	117 nM	–	–
AAUCGUAGAACGAUCACUACCAGUCAGGAUAUACAUGAGGAUCACCCAUGUCGUGUCGACAGCAUGUAGAAGGGACGGUUAUAU	27.1 nM	66 nM	–	–
GGAUGUCAAAGACAUCCAAUACGAACAUGAGGAUCACCCAUGUAGGAUAUGCUACUCAAAGAGUAGCAGAAGGACAUGUGCCUU	33.6 nM	271 nM	–	–
UGUUGUAUUACAGGAUAUCUAUUAUUUUUAUUUAGAGAAGGGUAUUCACAUGAGGAUCACCCAUGUAUAUACGAGGAAGUUGUG	–	–	52.6 nM	58.9 nM

Sequence	apparent Kd [1]	apparent Kd [2]	apparent Kd [3]	apparent Kd [4]
GUGACACAUGAGGAUCACCCAUGUGAGGAUAUGAUACUAUGUACUUCGGUACAUAGUAUCAGAAGGCACAGUGA	50.2 nM	119 nM	–	–
UUAAUUAUACAAGGAUAUCUAUUGUUGUUUCGACAUACAUGAGGAUCACCCAUGUUAGUAUGUUUAGAGAAGGUGUAUUUUCAG	–	–	29 nM	25.7 nM
GCCAGGAUGUGAGGAUAUGCUGAGGAUAACUCAGCAGAAGGCACAUGAGGAUCACCCAUGUAAACUUAUCAUAAAUACCCUGGC	14.3 nM	21.2 nM	–	–
UUGGACGUCGUAGGAUAUGUAGGAUUUUCCUACAUGAGGAUCACCCAUGUUGAAAUGGAAGAAGGACAGAAGGACGAUGUCCAU	–	–	139 nM	16.2 nM
GUCAGCUCGUGAGGAUAUACAACAAUGCUUCGGCAGUGUAUUAAGAUCACAUGAGGAUCACCCAUGUAGAAGGCACGAGCUGAU	7.66 nM	73.7 nM	–	–
CACCGUUACAGAGGAUAUGAUACAUGAGGAUCACCCAUGUAAUAAAUGAGAAUUUCGAAUGUACCUCAGAAGGCUGGAACCGGC	40.4 nM	83.2 nM	–	–
GGGUACAUCGGAGGAUAUCAUGUGAAUACAUGAGGAUCACCCAUGUCGAUGGAGACAUCGGAGAUUGAGAAGGCCGAUGUACCG	–	–	446 nM	15.1 nM
UCAGGCUUCGAGAAGGACAUGAGGAUCACCCAUGUGCGUGUGAAGCAGCCGUGAGGCUGCAUCAUGUAGGAUAUCGGAGUCUGU	92.3 nM	554 nM	–	–
AGGAGGUCAGGAUAUGCAUGGCGGGACUUGCGUCGUGGCGUGCAGAAGGGACAUGAGGAUCACCCAUGUGGAGA	86.1 nM	220 nM	–	–
CAACAGUCAGGAUAUGCAAAAAAAAAAAAAAAAAAAAAAAAGCAGAAGGGACAUGAGGAUCACCCAUGUUGUCG	30 nM	16.7 nM	–	–
ACGAACCUAGGAUAUACAUGAGGAUCACCCAUGUACUACUAUCCAUGAAUGACCCUCGGUAGAAGGAGGAUCAA	18.1 nM	21.5 nM	–	–
CUUAAGGCAGGAUAUGCUUUUUGUGACAUGAGGAUCACCCAUGUGAUGCAGUUUGGGUGUGCAGAAGGGCCUGAGU	364 nM	172 nM	–	–
CGCAGGAUACAGAAGGAGUUAUUGAGAGGUUUACUAGGAUAUGUUCACAUGAGGAUCACCCAUGUCGUAUGGUUUUUUGUUGCG	22.6 nM	16.1 nM	–	–
CUAGCAUACCGAGGAUAUUCAUAUAAUAAAUAAACAUGAGGAUCACCCAUGUGGCGAAAGCCUAGGGAGAAGGCGGAAUGCUAC	–	–	162 nM	27 nM
GCCGGAUUUGUGAGGAUAUACCUAUGGAUACAUAGGUAGAAGGCACAUGAGGAUCACCCAUGUUCCUCUCCGGC	49 nM	582 nM	–	–
AAAUCGUCAGGAUAUGCUAGUAAAUGUUACAUUUCUUCAUAGCAGAAGGGACAUGAGGAUCACCCAUGUAAGUC	33.7 nM	45.6 nM	–	–
AACAUGGUCCAGAAGGGCUAUUUAUUUAAUUAUUAUUUAGAACAGCAUAGCAGGAUAUGGUUAACAUGAGGAUCACCCAUGUAC	–	–	16 nM	11.5 nM
CAUAUGUGAGGAUAUGACAAUGGUAUCUUCGGAUACCAUUGUCAGAAGGCACAUGAGGAUCACCCAUGUGGAUC	222 nM	30.7 nM	–	–

Reference: the EternaBench riboswitch data
